The values that follow come from the array DNA melting data of Ke et al. (doi:10.1101/2024.01.08.574731).

Data set [1] can be described thus: melting temperature; fluorescence melt of hairpins on a sequencing array, two-state fit, raised by 9.35 °C to match UV melts. As to conditions: sodium 0.088 M. In short, it runs like this: (§1)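 Folding enthalpy and melting temperature come from bootstrapped two-state fits to Cy3 fluorescence of library hairpins carrying annealed Cy3 and quencher oligos on a sequenced MiSeq flow cell. Imaging was done in 50 mM Na-HEPES pH 8.0, 25 mM NaCl, stepping by 2.5 °C up to 60 °C, and signals were normalised to pre-quench Cy3 and to control constructs. Results of four replicates were combined by inverse variance, and fitted temperatures were raised by 9.35 °C to match UV melts.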

Data set [2] in a line: folding enthalpy; higher = less favourable; fluorescence melt of hairpins on a sequencing array, two-state fit. Particulars: sodium 0.088 M. In short, it runs like this: as §1

As to GTAGTTCGAAAGAAATAC (((.(((....))).))), the Tm in data set [1] amounted to 42.2 °C. In addition, the folding enthalpy in data set [2] is -29.2 kcal/mol.

Regarding GATCCTACTAGGATC ((((((...)))))), in data set [1], the Tm is 53.6 °C. The folding enthalpy in data set [2] was -36.2 kcal/mol.

As to GGTGCTGCGAAAGCAACC (((..(((....)))))), the Tm in data set [1] worked out at 43.8 °C. Further, in data set [2], the folding enthalpy was -14.4 kcal/mol.

As to GAGCACGAAAGTGTCCTC ((((((....)))..))), the Tm in data set [1] is 35.2 °C. Further, in data set [2], the folding enthalpy was -12.9 kcal/mol.

With GACCCCCGAAAGGGAGTC (((.(((....))).))), the Tm in data set [1] was 54 °C. Moreover, in data set [2], the folding enthalpy is -28.8 kcal/mol.

With GATGCGCGAAAGCGTATC (((.(((....))).))), in data set [1], the Tm was determined as 63 °C. The folding enthalpy in data set [2] is -27.8 kcal/mol.

Consider GATTACGAAAGTAGAATC ((((((....)))..))), for which the Tm in data set [1] came out at 27.4 °C. The folding enthalpy in data set [2] is -14.4 kcal/mol.

With GGTCCCGAAAGGGTTACC ((((((....)))..))), the Tm in data set [1] came out at 39.6 °C. The folding enthalpy in data set [2] was -15.4 kcal/mol.

For the sequence GCTACGGGAAACCGCAGC (((.(((....))).))), the Tm in data set [1] worked out at 49.7 °C. Moreover, in data set [2], the folding enthalpy was -41.7 kcal/mol.

As to GATGGCGGAAACACCACC (.(((.(....).))).), the Tm in data set [1] is 30.2 °C. In data set [2], the folding enthalpy is -14.8 kcal/mol.

On to GTATAAGCGAAAGCTTAC (((..(((....)))))), for which, in data set [1], the Tm turned out to be 33.8 °C. In data set [2], the folding enthalpy is -9.03 kcal/mol.

On to GCGGGCGGCCGC ((((....)))), for which the Tm in data set [1] was determined as 59.1 °C. Moreover, the folding enthalpy in data set [2] is -42 kcal/mol.

As to GGGTTCGAAAGAACGCCC ((((((....)))..))), in data set [1], the Tm is 50 °C. Also, in data set [2], the folding enthalpy was -11.2 kcal/mol.

With GATCTGGTAGCAGATC ((((((....)))))), the Tm in data set [1] came to 52.2 °C. The folding enthalpy in data set [2] is -36.6 kcal/mol.

Turning to GTACTCGAAAGAGACTAC ((((((....)))..))), the Tm in data set [1] worked out at 33.6 °C. The folding enthalpy in data set [2] was -14.5 kcal/mol.

For GAGCCGGGAAACCGGCCC (.(((((....))))).), the Tm in data set [1] worked out at 48.2 °C. The folding enthalpy in data set [2] is -9.15 kcal/mol.

As for GATCGGAGGGCCGATC ((((((....)))))), the Tm in data set [1] amounted to 55.1 °C. Moreover, the folding enthalpy in data set [2] was -37.3 kcal/mol.

Consider GCGTATCACGC ((((...)))), for which the Tm in data set [1] was determined as 56.9 °C. The folding enthalpy in data set [2] was -34.2 kcal/mol.

Take GGATGTCGAAAGACTCC (((.(((....)))))): in data set [1], the Tm worked out at 51.8 °C. In addition, the folding enthalpy in data set [2] is -25.3 kcal/mol.

With CGGGCGGAAACGCAGCCG ((((((....)))..))), in data set [1], the Tm is 50.2 °C. Further, the folding enthalpy in data set [2] is -19.5 kcal/mol.

With GCGTGCGGAAACGTGCGC (((..((....))..))), the Tm in data set [1] is 59.6 °C. Further, in data set [2], the folding enthalpy was -25.6 kcal/mol.

With GATGTTGGAAACAATATC (((.(((....))).))), the Tm in data set [1] came out at 37.5 °C. The folding enthalpy in data set [2] is -27.1 kcal/mol.

On to GATCTTTGGCAAGATC ((((((....)))))), for which the Tm in data set [1] stood at 40 °C. Further, the folding enthalpy in data set [2] was -29 kcal/mol.

With GATCGTACATACGATC ((((((....)))))), the Tm in data set [1] was 54.9 °C. The folding enthalpy in data set [2] was -41.2 kcal/mol.

Take GGTGATCGAAAGATAACC (((.(((....))).))): the Tm in data set [1] stood at 47.7 °C. Besides, the folding enthalpy in data set [2] was -29.5 kcal/mol.

Turning to GATCGAATAGTCGATC ((((((....)))))), the Tm in data set [1] is 48.8 °C. The folding enthalpy in data set [2] was -34.8 kcal/mol.

In the case of GGGGCTGGAAACGGCCCC (((((.(....).))))), in data set [1], the Tm worked out at 66.8 °C. Also, the folding enthalpy in data set [2] was -40.7 kcal/mol.

Take GATACCCGAAAGGGGATC (((.(((....))).))): the Tm in data set [1] came to 60 °C. For the same sequence, the folding enthalpy in data set [2] was -30.2 kcal/mol.

With GCGCTGCGAAAGCAAGGC ((..(((....)))..)), the Tm in data set [1] is 46.7 °C. In addition, the folding enthalpy in data set [2] was -16 kcal/mol.

GATCACACTTGTGATC ((((((....)))))): in data set [1], the Tm stood at 56.4 °C. Further, in data set [2], the folding enthalpy was -39.4 kcal/mol.

In the case of GGTGAGCGAAAGCTACC (((.(((....)))))), in data set [1], the Tm came out at 51.7 °C. Also, the folding enthalpy in data set [2] is -19.2 kcal/mol.

For GCATGCGGAAACGCATAC (.(((((....))))).), the Tm in data set [1] was 44 °C. Besides, in data set [2], the folding enthalpy was -9.77 kcal/mol.

Turning to GATCGAGTCTCGATC ((((((...)))))), the Tm in data set [1] came out at 53.2 °C. Besides, the folding enthalpy in data set [2] was -39.2 kcal/mol.

In the case of CGAACACGGAAACGTTCG (((..(((....)))))), the Tm in data set [1] worked out at 42.7 °C. The folding enthalpy in data set [2] is -32.4 kcal/mol.

As for GCTATGCGAAAGCGTTGC ((.(.((....)).).)), in data set [1], the Tm amounted to 48.9 °C. The folding enthalpy in data set [2] was -22.9 kcal/mol.

For GCATACGAAAGTATATGC ((((((....)))..))), in data set [1], the Tm is 41.9 °C. For the same sequence, in data set [2], the folding enthalpy was -24.7 kcal/mol.

On to GCGAAAGGAAACTTTTGC ((.((((....)))).)), for which the Tm in data set [1] is 45.9 °C. The folding enthalpy in data set [2] was -32.1 kcal/mol.
